Experiments:
Rattus norvegicus [1] = experiment: Antiinflammatory activity in Wistar rat assessed as inhibition of carrageenan-induced paw edema at 0.05 mmol/kg, po administered 30 mins prior challenge measured after 5 hrs; assay type: functional
Method in brief: (§1)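 Wistar rats of either sex, 150–175 g, fasted 16 h, 6 per group. Dosed orally at 0.05 mmol/kg, suspended in 1% CMC in water (10 ml/kg). 30 min later, 0.1 ml of 1% carrageenan in saline injected subplantar into the left hind paw. Paw volume read by plethysmometer at 0, 3 and 5 h. % inhibition = (1 − Vt/Vc) × 100 against the vehicle group.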

Rattus norvegicus [2] = experiment: Antiinflammatory activity in Wistar rat assessed as inhibition of carrageenan-induced paw edema at 0.05 mmol/kg, po administered 30 mins prior challenge measured after 3 hrs; assay type: functional; method in brief: as §1
HL-60(TB) = experiment: Growth inhibition of human HL-60(TB) cells assessed as cell growth at 10 uM after 48 hrs by sulforhodamine B assay; assay type: functional; conditions: HL-60, 48 h, read-out: Activity
Rattus norvegicus [3] = experiment: Ulcerogenic activity in Wistar albino rat at 0.15 mmol/kg, po measured after 6 hrs; assay type: toxicity, organism-based; conditions: in vivo
Method in brief: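 Acute gastric ulcer test in Wistar rats (160–220 g) fasted 24 h, randomized into groups of six. Compound (0.15 mmol/kg) suspended in 1% w/v CMC in distilled water (10 ml/kg vehicle) was given orally, with vehicle and etoricoxib groups alongside. Animals were sacrificed under deep ether anesthesia 6 h after dosing.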

UO-31 = experiment: Growth inhibition of human UO31 cells assessed as cell growth at 10 uM after 48 hrs by sulforhodamine B assay; assay type: functional; conditions: UO-31, 48 h, read-out: Activity
Method in brief: (§2)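 Single-dose NCI screen. Tumor lines were cultured in medium with 5% fetal calf serum and 2 mM L-glutamine, preincubated 24 h, then given compound in DMSO. After 48 h continuous exposure, cell growth was estimated by sulforhodamine B protein assay.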

[4] = Growth inhibition of human NCI-ADR-RES cells assessed as cell growth at 10 uM after 48 hrs by sulforhodamine B assay; assay type: functional; conditions: read-out: Activity
NCI-H522 = experiment: Growth inhibition of human NCI-H522 cells assessed as cell growth at 10 uM after 48 hrs by sulforhodamine B assay; assay type: functional; conditions: NCI-H522, 48 h, read-out: Activity
NCI-H23 = experiment: Growth inhibition of human NCI-H23 cells assessed as cell growth at 10 uM after 48 hrs by sulforhodamine B assay; assay type: functional; conditions: NCI-H23, 48 h, read-out: Activity
MOLT-4 = experiment: Growth inhibition of human MOLT4 cells assessed as cell growth at 10 uM after 48 hrs by sulforhodamine B assay; assay type: functional; conditions: MOLT-4, 48 h, read-out: Activity
K562 = experiment: Growth inhibition of human K562 cells assessed as cell growth at 10 uM after 48 hrs by sulforhodamine B assay; assay type: functional; conditions: K562, 48 h, read-out: Activity
MDA-MB-435 = experiment: Growth inhibition of human MDA-MB-435 cells assessed as cell growth at 10 uM after 48 hrs by sulforhodamine B assay; assay type: functional; conditions: MDA-MB-435, 48 h, read-out: Activity
SR = experiment: Growth inhibition of human SR cells assessed as cell growth at 10 uM after 48 hrs by sulforhodamine B assay; assay type: functional; conditions: read-out: Activity; method in brief: as §2
[5] = Growth inhibition of human Hs 578T cells assessed as cell growth at 10 uM after 48 hrs by sulforhodamine B assay; assay type: functional; conditions: read-out: Activity
RPMI-8226 = experiment: Growth inhibition of human RPMI8226 cells assessed as cell growth at 10 uM after 48 hrs by sulforhodamine B assay; assay type: functional; conditions: RPMI-8226, 48 h, read-out: Activity
OVCAR-3 = experiment: Growth inhibition of human OVCAR3 cells assessed as cell growth at 10 uM after 48 hrs by sulforhodamine B assay; assay type: functional; conditions: OVCAR-3, 48 h, read-out: Activity
[6] = Growth inhibition of human EKVX cells assessed as cell growth at 10 uM after 48 hrs by sulforhodamine B assay; assay type: functional; conditions: read-out: Activity
MDA-MB-468 = experiment: Growth inhibition of human MDA-MB-468 cells assessed as cell growth at 10 uM after 48 hrs by sulforhodamine B assay; assay type: functional; conditions: MDA-MB-468, 48 h, read-out: Activity
T47D = experiment: Growth inhibition of human T47D cells assessed as cell growth at 10 uM after 48 hrs by sulforhodamine B assay; assay type: functional; conditions: read-out: Activity; method in brief: as §2
CAKI-1 = experiment: Growth inhibition of human CAKI-1 cells assessed as cell growth at 10 uM after 48 hrs by sulforhodamine B assay; assay type: functional; conditions: CAKI-1, 48 h, read-out: Activity
SK-MEL-5 = experiment: Growth inhibition of human SK-MEL-5 cells assessed as cell growth at 10 uM after 48 hrs by sulforhodamine B assay; assay type: functional; conditions: SK-MEL-5, 48 h, read-out: Activity
SF-295 = experiment: Growth inhibition of human SF295 cells assessed as cell growth at 10 uM after 48 hrs by sulforhodamine B assay; assay type: functional; conditions: SF-295, 48 h, read-out: Activity

Structure (SMILES)	inhibition in vivo at 50 µmol/kg (Rattus norvegicus [1]) [%]	inhibition in vivo at 50 µmol/kg (Rattus norvegicus [2]) [%]	further results
CS(=O)(=O)c1ccc(N2N=C(c3ccc(Cl)c(Cl)c3)CCC2=O)cc1	34.2	26.6	–
CS(=O)(=O)c1ccc(N2N=C(c3ccc(O)c(Cl)c3)CCC2=O)cc1	55.2	43.3	growth at 10 µM (HL-60(TB)): 66.7%
Cc1ccc(O)c(C2=NN(c3ccc(S(C)(=O)=O)cc3)C(=O)CC2)c1	86.8	66.6	Activity (Rattus norvegicus [3]): Non-toxic; growth at 10 µM (UO-31): 70%
Cc1cc(C2=NN(c3ccc(S(C)(=O)=O)cc3)C(=O)CC2)ccc1O	60.5	26.6	–
CS(=O)(=O)c1ccc(N2N=C(c3ccccc3)CCC2=O)cc1	47.3	26.6	–
CS(=O)(=O)c1ccc(N2N=C(c3ccc(Cl)cc3)CCC2=O)cc1	36.8	26.6	growth at 10 µM [4]: 58.3%; growth at 10 µM (NCI-H522): 25.4%; growth at 10 µM (NCI-H23): 65.3%
CS(=O)(=O)c1ccc(N2N=C(c3ccc(Br)cc3)CCC2=O)cc1	31.5	10	–
CS(=O)(=O)c1ccc(N2N=C(c3ccc(F)cc3)CCC2=O)cc1	73.6	60	growth at 10 µM (MOLT-4): 44.7%; growth at 10 µM (K562): 41.8%
COc1ccc(C2=NN(c3ccc(S(C)(=O)=O)cc3)C(=O)CC2)cc1	68.4	46.7	growth at 10 µM (UO-31): 62.1%; growth at 10 µM (MDA-MB-435): 7.92%; growth at 10 µM (SR): 64%
CC(C)(C)c1ccc(C2=NN(c3ccc(S(C)(=O)=O)cc3)C(=O)CC2)cc1	68.4	50	growth at 10 µM [5]: 70.7%; growth at 10 µM (RPMI-8226): 69.6%
CS(=O)(=O)c1ccc(N2N=C(c3ccc(-c4ccccc4)cc3)CCC2=O)cc1	21	6.6	growth at 10 µM [5]: 64.6%; growth at 10 µM (OVCAR-3): 42.1%; growth at 10 µM [6]: 29.6%
CS(=O)(=O)c1ccc(N2N=C(c3ccc(Oc4ccccc4)cc3)CCC2=O)cc1	65.7	50	growth at 10 µM (MDA-MB-468): 41.6%; growth at 10 µM (T47D): 44.4%; growth at 10 µM (UO-31): 48.8%; growth at 10 µM (CAKI-1): 49.8%; growth at 10 µM (SK-MEL-5): 35.1%; growth at 10 µM (SF-295): 28.8%; growth at 10 µM [6]: 20.1%; growth at 10 µM (K562): 39.7%
COc1ccc(C2=NN(c3ccc(S(C)(=O)=O)cc3)C(=O)CC2)cc1OC	82.4	66.6	Activity (Rattus norvegicus [3]): Non-toxic
Cc1ccc(-c2ncc(Cl)cc2-c2ccc(S(C)(=O)=O)cc2)cn1 [ETORICOXIB]	86.8	83.3	–

Source: ChEMBL document CHEMBL2417474, “Synthesis, antiproliferative and anti-inflammatory activities of some novel 6-aryl-2-(p-(methanesulfonyl)phenyl)-4,5-dihydropyridazi-3(2H)-ones” (Eur J Med Chem, 2013)
